According to ChEMBL document CHEMBL2029264, “Indole-based fibrates as potential hypolipidemic and antiobesity agents” (J Med Chem, 2012):
Active and inactive are the calls of the source. The calls are words filed in the database; no cut-off is given here.

Legend:
Rattus norvegicus [1] = test: Antihyperlipidemic activity in Triton WR-1339-induced hyperlipidemic rat assessed as decrease in plasma phospholipid level at 100 mg/kg, po relative to control; assay type: functional; set-up: scale not given: the % may be the effect or the level left
How it was run: (§1)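 Triton WR-1339 given to rats to induce hyperlipidemia; oral dosing. Plasma TC, PL, TG in mg/dL; PHLA as […]/h/mL plasma. Mean ± SD of six rats; Triton group compared with control, Triton plus dosed group compared with Triton group.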

Rattus norvegicus [2] = test: Antihyperlipidemic activity in Triton WR-1339-induced hyperlipidemic rat assessed as decrease in plasma triglyceride level at 100 mg/kg, po relative to control; assay type: functional; set-up: scale not given: the % may be the effect or the level left; how it was run: as §1
Rattus norvegicus [3] = test: Antihyperlipidemic activity in Triton WR-1339-induced hyperlipidemic rat assessed as decrease in plasma total cholesterol level at 50 mg/kg, po; assay type: functional
How it was run: (§2)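 Separate set of Triton WR-1339-induced hyperlipidemic rats, oral doses of 50, 100 and 150 mg/kg. Plasma TC, PL, TG in mg/dL; PHLA as […]/h/mL plasma. Mean ± SD of six rats versus Triton group.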

Rattus norvegicus [4] = test: Antihyperlipidemic activity in Triton WR-1339-induced hyperlipidemic rat assessed as decrease in plasma phospholipid level at 150 mg/kg, po; assay type: functional; how it was run: as §2
Rattus norvegicus [5] = test: Antihyperlipidemic activity in Triton WR-1339-induced hyperlipidemic rat assessed as increase in PHLA enzyme level at 50 mg/kg, po; assay type: functional; how it was run: as §2
Rattus norvegicus [6] = test: Antihyperlipidemic activity in Triton WR-1339-induced hyperlipidemic rat assessed as increase in LCAT enzyme level at 100 mg/kg, po; assay type: functional; how it was run: as §1
Rattus norvegicus [7] = test: Antihyperlipidemic activity in Triton WR-1339-induced hyperlipidemic rat assessed as increase in LCAT enzyme level at 150 mg/kg, po; assay type: functional; how it was run: as §2
Rattus norvegicus [8] = test: Antihyperlipidemic activity in po dosed Triton WR-1339-induced hyperlipidemic rat assessed as decrease in plasma total cholesterol level; assay type: functional, organism-based; how it was run: as §1
Rattus norvegicus [9] = test: Antihyperlipidemic activity in po dosed Triton WR-1339-induced hyperlipidemic rat assessed as decrease in plasma triglyceride level; assay type: functional, organism-based; how it was run: as §1
Rattus norvegicus [10] = test: Antihyperlipidemic activity in po dosed Triton WR-1339-induced hyperlipidemic rat assessed as increase in PHLA; assay type: functional, organism-based; how it was run: as §1
Rattus norvegicus [11] = test: Antiobesity activity in HFD-induced hyperlipidemic Charles Foster rat assessed as decrease in body weight at 100 mg/kg, po administered for 4 weeks; assay type: functional, organism-based; set-up: dose 100 mg/kg
How it was run: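 Adult male Charles Foster rats given high-fat or normal diet 4 weeks, then diet plus vehicle or daily dosing 4 more weeks, sacrificed at week 8. Body weight gain, food intake, food efficiency ratio (weight gain/food intake over the period), and mesenteric, gonadal, inguinal and perirenal fat-pad weights recorded; mean ± SD, n = 6.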

Rattus norvegicus [12] = test: Toxicity in HFD-induced hyperlipidemic Charles Foster rat assessed as decrease in food intake at 100 mg/kg, po administered for 4 weeks; assay type: organism-based; set-up: dose 100 mg/kg, route oral; settings: in vivo, 672 h
How it was run: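 Adult male Charles Foster rats (200−225 g) were kept at 25−26 °C, 50−70% humidity, and a 12/12 h light/dark cycle. They were fed a high-fat diet for 4 weeks to induce hyperlipidemia, then given high-fat diet plus test agent at 100 mg/kg/d for another 4 weeks. Food intake was recorded over the experimental period, with n = 6 per group, and animals were sacrificed after 8 weeks.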

Rattus norvegicus [13] = test: Antihyperlipidemic activity in HFD-induced hyperlipidemic Charles Foster rat assessed as decrease in serum triglyceride level at 100 mg/kg, po administered for 4 weeks relative to control; assay type: functional; set-up: scale not given: the % may be the effect or the level left
How it was run: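 Male Charles Foster rats (200−225 g): high-fat diet 4 weeks, then diet plus daily dosing 4 weeks. Overnight fast, retro-orbital blood in EDTA (3 mg/mL blood), centrifuged to serum. TC, PL, TG in mg/dL; LCAT as nmol cholesterol released/h/L plasma. Mean ± SD; dosed groups compared with high-fat group, P by significance levels.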

Rattus norvegicus [14] = test: Antihyperlipidemic activity in HFD-induced hyperlipidemic Charles Foster rat assessed as decrease in plasma VLDL-phospholipid level at 100 mg/kg, po administered for 4 weeks relative to control; assay type: functional; set-up: scale not given: the % may be the effect or the level left
How it was run: (§3)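 After 4 weeks high-fat feeding plus 4 weeks daily dosing, overnight fast, retro-orbital blood into EDTA tubes. Serum split into VLDL, LDL and HDL by polyanionic precipitation; each fraction assayed for TC, PL, TG and apoprotein (mg/dL plasma). Pooled data from 6 rats/group, mean ± SD, dosed groups compared with high-fat group.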

Rattus norvegicus [15] = test: Antihyperlipidemic activity in HFD-induced hyperlipidemic Charles Foster rat assessed as decrease in plasma VLDL-apoprotein level at 100 mg/kg, po administered for 4 weeks relative to control; assay type: functional; set-up: scale not given: the % may be the effect or the level left; how it was run: as §3
Rattus norvegicus [16] = test: Antihyperlipidemic activity in HFD-induced hyperlipidemic Charles Foster rat assessed as decrease in plasma LDL-total cholesterol level at 100 mg/kg, po administered for 4 weeks relative to control; assay type: functional; set-up: scale not given: the % may be the effect or the level left; how it was run: as §3
Rattus norvegicus [17] = test: Antihyperlipidemic activity in HFD-induced hyperlipidemic Charles Foster rat assessed as decrease in plasma LDL-phospholipid level at 100 mg/kg, po administered for 4 weeks relative to control; assay type: functional; set-up: scale not given: the % may be the effect or the level left; how it was run: as §3
Rattus norvegicus [18] = test: Antihyperlipidemic activity in HFD-induced hyperlipidemic Charles Foster rat assessed as decrease in plasma LDL-triglyceride level at 100 mg/kg, po administered for 4 weeks relative to control; assay type: functional; set-up: scale not given: the % may be the effect or the level left; how it was run: as §3
Rattus norvegicus [19] = test: Antihyperlipidemic activity in HFD-induced hyperlipidemic Charles Foster rat assessed as decrease in plasma LDL-apoprotein level at 100 mg/kg, po administered for 4 weeks relative to control; assay type: functional; set-up: scale not given: the % may be the effect or the level left; how it was run: as §3
Rattus norvegicus [20] = test: Antihyperlipidemic activity in HFD-induced hyperlipidemic Charles Foster rat assessed as increase in plasma HDL-total cholesterol level at 100 mg/kg, po administered for 4 weeks relative to control; assay type: functional; how it was run: as §3
Rattus norvegicus [21] = test: Antihyperlipidemic activity in HFD-induced hyperlipidemic Charles Foster rat assessed as increase in plasma HDL-triglyceride level at 100 mg/kg, po administered for 4 weeks relative to control; assay type: functional; how it was run: as §3
Rattus norvegicus [22] = test: Antihyperlipidemic activity in HFD-induced hyperlipidemic Charles Foster rat assessed as decrease in liver phospholipid level at 100 mg/kg, po administered for 4 weeks relative to control; assay type: functional; set-up: scale not given: the % may be the effect or the level left
How it was run: (§4)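 Adult male Charles Foster rats (200−225 g), high-fat diet 4 weeks, then diet plus daily dosing 4 more weeks; overnight fast, sacrifice, liver washed in cold 0.15 M KCl and held at 4 °C. Lipids extracted from liver homogenate in CHCl3/CH3OH (2:1 v/v), TC, PL and TG read in mg/g; pooled data from 6 rats/group, mean ± SD.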

Rattus norvegicus [23] = test: Antihyperlipidemic activity in HFD-induced hyperlipidemic Charles Foster rat assessed as decrease in liver triglyceride level at 100 mg/kg, po administered for 4 weeks relative to control; assay type: functional; set-up: scale not given: the % may be the effect or the level left; how it was run: as §4
Rattus norvegicus [24] = test: Antihyperlipidemic activity in HFD-induced hyperlipidemic Charles Foster rat assessed as increase in [I125]-LDL catabolism in plasma membrane of liver at 100 mg/kg/day, po administered for 4 weeks; assay type: functional
How it was run: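 Rats on 8 weeks total of high-fat diet, dosed daily for the last 4 weeks, then sacrificed. Human serum LDL radiolabeled with I125; specific binding to liver plasma membrane preparation measured as receptor-mediated LDL catabolism. Mean ± SD, n = 6.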

Rattus norvegicus [25] = test: Toxicity in HFD-induced hyperlipidemic Charles Foster rat assessed as mortality at 100 mg/kg/day, po administered for 4 weeks; assay type: organism-based; set-up: route oral; settings: in vivo, 672 h
How it was run: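 Male Charles Foster rats (200−225 g) were fed a high-fat diet for 4 weeks, then dosed at 100 mg/kg/d alongside the same diet for 4 more weeks. Survival was monitored. After an overnight fast, blood was drawn and the animals were sacrificed. Macroscopic inspection and autopsy were then performed, with n = 6 per group.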

Row | SMILES | Activity (Rattus norvegicus [1]) [%] | Activity (Rattus norvegicus [2]) [%] | Activity (Rattus norvegicus [3]) [mg/dL] | Activity (Rattus norvegicus [4]) [mg/dL] | percent increase (Rattus norvegicus [5]) [%] | Activity (Rattus norvegicus [6]) [nmol/h/mL] | Activity (Rattus norvegicus [7]) [nmol/h/mL] | Activity (Rattus norvegicus [8]) | Activity (Rattus norvegicus [9]) | Activity (Rattus norvegicus [10]) | Activity (Rattus norvegicus [11]) | Activity (Rattus norvegicus [12]) | Activity (Rattus norvegicus [13]) [%] | Activity (Rattus norvegicus [14]) [%] | Activity (Rattus norvegicus [15]) [%] | Activity (Rattus norvegicus [16]) [%] | Activity (Rattus norvegicus [17]) [%] | Activity (Rattus norvegicus [18]) [%] | Activity (Rattus norvegicus [19]) [%] | Activity (Rattus norvegicus [20]) [%] | also measured
1 | CCOC(=O)C(C)Oc1ccc(C(c2cn(CC)c3ccccc23)c2cn(CC)c3ccccc23)cc1 (stereo not given) | 23 | 25 | 16 | 29 | 11 | 12 | 18 | Dose-dependent effect | Dose-dependent effect | Dose-dependent effect | Active | Non-toxic | 25 | 16 | 26 | 24 | 25 | 21 | 25 | 14 | Activity (Rattus norvegicus [21]): 11%; Activity (Rattus norvegicus [22]): 28%; Activity (Rattus norvegicus [23]): 27%; Activity (Rattus norvegicus [24]): 24%; Activity (Rattus norvegicus [25]): Non-toxic
2 | CCOC(=O)CCCOc1ccc(C(c2cn(C)c3ccccc23)c2cn(C)c3ccccc23)cc1 | 14 | 27 | 15 | 29 | 10 | 15 | 21 | Dose-dependent effect | Dose-dependent effect | Dose-dependent effect | Active | Non-toxic | 27 | 11 | 33 | 22 | 20 | 25 | 21 | 12 | Activity (Rattus norvegicus [21]): 14%; Activity (Rattus norvegicus [22]): 23%; Activity (Rattus norvegicus [23]): 24%; Activity (Rattus norvegicus [24]): 18%; Activity (Rattus norvegicus [25]): Non-toxic
